Data as given in ChEMBL document CHEMBL5032499, “A Druglike Small Molecule that Targets r(CCUG) Repeats in Myotonic Dystrophy Type 2 Facilitates Degradation by RNA Quality Control Pathways” (J Med Chem, 2021).
Values belong to the molecule of their own block, whether it stands above or below them. Calls of active or inactive are those of the source. The rule behind the calls is not given here.

What was measured:
[1] = Induction of disruption of r(CCUG)12-MBNL1 complex (unknown origin) incubated for 15 mins by TR-FRET assay; set-up: species or system Homo sapiens
Summary of the method: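 Biotinylated r(CCUG)12 was folded at 60 °C for 5 min in 20 mM HEPES pH 7.5, 110 mM KCl, 10 mM NaCl. It was then brought to assay buffer (plus 2 mM MgCl2, 2 mM CaCl2, 5 mM DTT, 0.1% BSA, 0.5% Tween-20) and preincubated 15 min with MBNL1-His6 (final 80 nM RNA, 60 nM protein). Compound was added for 15 min, then streptavidin-XL665 (40 nM) and anti-His6-Tb (0.44 ng/μL) for 30 min at room temperature. TR-FRET 545/665 ratios were read; IC50 was taken from dose-response fits.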

Homo sapiens [2] = organism: Homo sapiens; experiment: Inhibition of r(CCUG)12-MBNL1 complex formation (unknown origin) assessed as rescue of IR exon 11 splicing defect at 5 uM by RT-PCR analysis; set-up: scale not given: the % may be the effect or the level left
Summary of the method: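 DM2 patient fibroblasts were treated at ~40% confluency for 48 h. About 1 μg of total RNA was reverse transcribed, and IR exon 11 was PCR-amplified for 35 cycles (95 °C/58 °C/72 °C). Products were resolved on 2% agarose stained with ethidium bromide and quantified by densitometry. Percent rescue was calculated as (DM2 untreated − treated exclusion)/(DM2 untreated − WT exclusion) × 100.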

Fibroblast [3] = experiment: Cytotoxicity against DM2 patient derived fibroblast assessed as cell viability at 5 uM incubated for 48 hrs by Cell Titre-Glo assay; type: cell-based; settings: human
Summary of the method: (§1)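 DM2 patient-derived fibroblasts were grown in high-glucose DMEM with 20% FBS at 37 °C, 5% CO2. After 48 h of compound treatment, viability was read as CellTiter-Glo luminescence after 10 min at room temperature (n = 6 replicates, one independent experiment).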

Homo sapiens [4] = organism: Homo sapiens; experiment: Binding affinity to r(GACAGCCUGCUGUC)2 duplex (unknown origin) assessed as positive phase signal at 300 uM by waterLOGSY NMR spectroscopy
Summary of the method: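 For WaterLOGSY NMR, each compound at 300 μM was run alone or with 15 μM RNA (20:1 compound:RNA) in H2O containing 5% D2O by volume.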

Homo sapiens [5] = organism: Homo sapiens; experiment: Binding affinity to r(GACAGCCUGCUGUC)2 (unknown origin) duplex assessed as resonance shift in H6 and H8 protons of RNA […] by 1D NMR spectroscopy
Summary of the method: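 For 1D NMR, RNA at 100 μM in 100% D2O was titrated with compound at 0.5, 1.0, 1.5 and 2.0 compound:RNA molar ratios, each in a separate sample.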

Fibroblast [6] = experiment: Cytotoxicity against DM2 patient derived fibroblast assessed as cell viability upto 20 uM incubated for 48 hrs by Cell Titre-Glo assay; type: cell-based; settings: human; summary of the method: as §1

Compound: Cn1nc(Nc2nc(NCCCO)c3ccccc3n2)c2ccccc21
- IC50 [1]: 200 µM

Compound: CC(=O)Nc1cccc(Nc2nc(NCC3CCCO3)c3ccccc3n2)c1 (stereo unspecified)
- IC50 [1]: 90 µM

Compound: CC(=O)Nc1ccc(Nc2nc(NCC3CCCO3)c3ccccc3n2)cc1 (stereo unspecified)
- IC50 [1]: 45 µM
- Activity (Homo sapiens [4]): Active
- Activity (Homo sapiens [5]): Active
- Activity (Fibroblast [6]): Non-Toxic

Compound: CC(=O)Nc1ccc(Nc2nc(N3CCCC3)c3ccccc3n2)cc1
- IC50 [1]: 35 µM
- Activity (Homo sapiens [4]): inactive

Compound: Cc1ccc2nc(Nc3ccc4nc(NCCOc5ccccc5)sc4c3)nc(NCCCO)c2c1
- IC50 [1]: 110 µM

Compound: OCCCNc1nc(Nc2ccc3c(c2)OCCO3)nc2ccc(F)cc12
- IC50 [1]: 60 µM

Compound: Cc1ccc2nc(Nc3ccc4nc(NCCOCc5ccccc5)sc4c3)nc(NCCCO)c2c1
- IC50 [1]: 20 µM

Compound: CN(C)c1nc(Nc2cccc(O)c2)nc2ccccc12
- IC50 [1]: 75 µM

Compound: CCOc1ccc(C(=O)Nc2cc(-c3nc4ccccc4[nH]3)ccc2Cl)cc1[N+](=O)[O-]
- IC50 [1]: 105 µM

Compound: CC(=O)c1cccc(Nc2nc(N(C)C)c3ccccc3n2)c1
- IC50 [1]: 100 µM

Compound: CN(C)c1nc(Nc2ccc(O)cc2)nc2ccccc12
- IC50 [1]: 70 µM

Compound: OCCCNc1nc(Nc2ccc3c(c2)OCCO3)nc2c(F)cccc12
- IC50 [1]: 200 µM

Compound: Cc1ccc2nc(Nc3ccc4nc(NCc5ccc6c(c5)OCO6)sc4c3)nc(NCCCO)c2c1
- IC50 [1]: 105 µM

Compound: Cc1ccc2nc(Nc3ccc4nc(C(N)=O)sc4c3)nc(NCCCO)c2c1
- IC50 [1]: 200 µM

Compound: Cc1ccc2nc(Nc3ccc4nc(-c5cc[nH]n5)sc4c3)nc(NCCCO)c2c1
- IC50 [1]: 20 µM

Compound: Cc1ccc2nc(Nc3ccc4nc(-c5ccc(F)cc5)sc4c3)nc(NCCCO)c2c1
- IC50 [1]: 200 µM
- Activity (Fibroblast [3]): Toxic

Compound: COCCn1cncc1CNC(=O)Nc1ccc2cnn(C)c2c1
- IC50 [1]: 200 µM

Compound: Cc1ccc2nc(Nc3ccc4cnn(C)c4c3)nc(NCCCO)c2c1
- IC50 [1]: 30 µM
- Activity (Fibroblast [3]): Toxic

Compound: OCCCNc1nc(Nc2ccc3c(c2)OCCO3)nc2c1COC2
- IC50 [1]: 200 µM

Compound: OCCCNc1nc(Nc2ccc3c(c2)OCO3)nc2ccccc12
- IC50 [1]: 200 µM

Compound: Cc1nc2ccc(Nc3nc(NCCCO)c4ccccc4n3)cc2s1
- IC50 [1]: 7 µM

Compound: CC(=O)Nc1cccc(Nc2nc(N(C)C)c3ccccc3n2)c1
- IC50 [1]: 80 µM

Compound: CCOc1cc(-c2nc3cc(-n4cnnn4)ccc3[nH]2)ccc1O
- IC50 [1]: 200 µM

Compound: CCNc1nc(Nc2cccc(O)c2)nc2ccccc12
- IC50 [1]: 135 µM

Compound: CC(C)(C)C(Cn1ccnc1)NC(=O)Nc1ccc2[nH]ncc2c1 (stereo unspecified)
- IC50 [1]: 190 µM

Compound: CC(=O)Nc1ccc(Nc2nc(NCCO)c3ccccc3n2)cc1
- IC50 [1]: 60 µM

Compound: CCNc1nc(Nc2ccc(O)cc2)nc2ccccc12
- IC50 [1]: 100 µM

Compound: CN(C)c1ccc(Nc2nc(N3CCOCC3)c3ccccc3n2)cc1
- IC50 [1]: 200 µM

Compound: Cc1ccc2nc(Nc3ccc4nc(NCC(C)C)sc4c3)nc(NCCCO)c2c1
- IC50 [1]: 0.3 µM
- Activity (Fibroblast [3]): Toxic

Compound: CCn1nc(CNC(=O)CN(C)C2CCNCC2)c2ccccc21
- IC50 [1]: 70 µM

Compound: Cc1cccc2c(NCCCO)nc(Nc3ccc4c(c3)OCCO4)nc12
- IC50 [1]: 105 µM

Compound: CC(=O)Nc1ccc(Nc2nc(NCCCO)c3ccccc3n2)cc1
- IC50 [1]: 200 µM

Compound: CN1CCN(c2nc(Nc3ccc(O)cc3)nc3ccccc23)CC1
- IC50 [1]: 155 µM

Compound: CC(=O)Nc1cccc(Nc2nc(N3CCCC3)c3ccccc3n2)c1
- IC50 [1]: 70 µM

Compound: Cc1ccccc1Nc1nc(NCCCO)c2ccccc2n1
- IC50 [1]: 80 µM

Compound: CN1CCOc2cc(Nc3nc(NCCCO)c4ccccc4n3)ccc21
- IC50 [1]: 70 µM

Compound: Cc1ccc2nc(Nc3ccc4nc(N5CCN(C)CC5)sc4c3)nc(NCCCO)c2c1
- IC50 [1]: 1 µM
- Activity (Fibroblast [3]): Toxic

Compound: Cc1n[nH]c2nc(Nc3ccc4c(c3)OCCO4)nc(NCCCO)c12
- IC50 [1]: 200 µM

Compound: Cc1nc2ccc(Nc3nc(NCCCO)c4ccccc4n3)cc2o1
- IC50 [1]: 10 µM

Compound: COC(=O)c1cccc(Nc2nc(N)c3ccccc3n2)c1
- IC50 [1]: 200 µM

Compound: OCCCNc1nc(Nc2ccccc2)nc2ccccc12
- IC50 [1]: 165 µM

Compound: Cc1ccc2nc(Nc3ccc4nc(NC5CCN(Cc6ccccc6)CC5)sc4c3)nc(NCCCO)c2c1
- IC50 [1]: 0.4 µM
- Activity (Fibroblast [3]): Toxic

Compound: Cc1ccc2nc(Nc3ccc4nc(NCCN5CCOCC5)sc4c3)nc(NCCCO)c2c1
- IC50 [1]: 0.3 µM
- Activity (Fibroblast [3]): Toxic

Compound: C=CCNc1nc(Nc2ccc(O)cc2)nc2ccccc12
- IC50 [1]: 85 µM

Compound: Cc1ccc2nc(Nc3ccc4nc(NCCc5ccc(S(N)(=O)=O)cc5)sc4c3)nc(NCCCO)c2c1
- IC50 [1]: 10 µM

Compound: CN(C)c1nc(Nc2ccc3c(c2)OCCO3)nc2ccccc12
- IC50 [1]: 80 µM

Compound: Cc1ccc2nc(Nc3ccc4nc(N5CCOCC5)sc4c3)nc(NCCCO)c2c1
- IC50 [1]: 0.2 µM
- Activity (Fibroblast [3]): Toxic

Compound: Cc1ccc(Nc2nc(NCCCO)c3ccccc3n2)cc1
- IC50 [1]: 150 µM

The remaining molecules from weak to strong by IC50 [1], led by results:

- IC50 [1]: 200 µM
Compound: Cc1ccc2nc(Nc3ccc4nc(-c5cccc(F)c5)sc4c3)nc(NCCCO)c2c1

- IC50 [1]: 200 µM
Compound: Cc1ccc2nc(Nc3ccc4nc(-c5ccc6[nH]ccc6c5)sc4c3)nc(NCCCO)c2c1

- IC50 [1]: 200 µM
Compound: OCCCNc1nc(Nc2ccc3c(c2)OCCO3)nc2cc(F)ccc12

- IC50 [1]: 200 µM
Compound: OCCCNc1nc(Nc2cccc(O)c2)nc2ccccc12

- IC50 [1]: 200 µM
Compound: Cc1ccc2nc(Nc3ccc4nc(-c5ccccc5C)sc4c3)nc(NCCCO)c2c1

- IC50 [1]: 200 µM
Compound: CN(c1ccc2c(c1)OCCO2)c1nc(NCCCO)c2ccccc2n1

- IC50 [1]: 170 µM
Compound: OCCCNc1nc(Nc2ccc3c(c2)OC(F)(F)O3)nc2ccccc12

- IC50 [1]: 135 µM
Compound: OCCCNc1nc(Nc2cccc(F)c2)nc2ccccc12

- IC50 [1]: 135 µM
Compound: Cc1c(Nc2nc(NCCCO)c3ccccc3n2)ccc2c1OCCO2

- IC50 [1]: 110 µM
Compound: CC(=O)Nc1cccc(Nc2nc(NCCCO)c3ccccc3n2)c1

- IC50 [1]: 105 µM
Compound: CNc1nc(Nc2cccc(O)c2)nc2ccccc12

- IC50 [1]: 100 µM
Compound: COc1cccc(Nc2nc(NCCCO)c3ccccc3n2)c1

- IC50 [1]: 95 µM
Compound: CC(O)c1cccc(Nc2nc(N(C)C)c3ccccc3n2)c1 (stereo unspecified)

- IC50 [1]: 95 µM
Compound: OCCCNc1nc(Nc2ccc(O)cc2)nc2ccccc12

- IC50 [1]: 90 µM
Compound: OCCCNc1nc(Nc2ccc3c(c2)OCCO3)nc2c1CCCC2

- IC50 [1]: 85 µM
Compound: COc1cccc(Nc2nc(N(C)C)c3ccccc3n2)c1

- IC50 [1]: 75 µM
Compound: CC(=O)c1cccc(Nc2nc(NCCCO)c3ccccc3n2)c1

- IC50 [1]: 70 µM
Compound: COc1cc(-c2nc3cc(-n4cnnn4)ccc3[nH]2)ccc1OCCN1CCCC1

- IC50 [1]: 70 µM
Compound: CC(O)c1cccc(Nc2nc(N3CCCC3)c3ccccc3n2)c1 (stereo unspecified)

- IC50 [1]: 65 µM
Compound: COc1ccc(Nc2nc(N(C)C)c3ccccc3n2)cc1

- IC50 [1]: 60 µM
Compound: CN(C)c1ccc(Nc2nc(N(C)C)c3ccccc3n2)cc1

- IC50 [1]: 50 µM
Compound: COc1ccc(Nc2nc(NCCO)c3ccccc3n2)cc1Cl

- IC50 [1]: 50 µM
- Activity (Homo sapiens [4]): inactive
Compound: CN(C)c1nc(Nc2ccc(C(N)=O)cc2)nc2ccccc12

- IC50 [1]: 40 µM
- Activity (Homo sapiens [4]): Active
- Activity (Homo sapiens [5]): Active
Compound: CN(C)c1ccc(Nc2nc(NCCCO)c3ccccc3n2)cc1
- Activity (Fibroblast [6]): Non-Toxic

- IC50 [1]: 30 µM
- Activity (Homo sapiens [4]): inactive
Compound: CCNc1nc(Nc2ccc(NC(C)=O)cc2)nc2ccccc12

- IC50 [1]: 30 µM
Compound: Cn1ncc2ccc(Nc3nc(NCCCO)c4ccccc4n3)cc21

- IC50 [1]: 12.7 µM
Compound: Cc1ccc2nc(Nc3ccc4c(c3)OCCO4)nc(NCCCO)c2c1

- IC50 [1]: 10 µM
Compound: Cc1ccc2nc(Nc3ccc4nc(N(CCO)CCO)sc4c3)nc(NCCCO)c2c1

- IC50 [1]: 10 µM
Compound: Cc1ccc2nc(Nc3ccc4nc(C)oc4c3)nc(NCCCO)c2c1

- IC50 [1]: 1 µM
- Activity (Homo sapiens [2]): 30%
Compound: Cc1ccc2nc(Nc3ccc4nc(NCC(C)(C)O)sc4c3)nc(NCCCO)c2c1
- Activity (Fibroblast [3]): Non-Toxic
